Test results from ChEMBL document CHEMBL1275435, “A naturally occurring proline-to-alanine amino acid change in Fks1p in Candida parapsilosis, Candida orthopsilosis, and Candida metapsilosis accounts for reduced echinocandin susceptibility” (Antimicrob Agents Chemother, 2008).
Values after ≈ are worked out from the molar mass of the structure shown. *1 amine or outer side, *2 acyl side, *3 side chain or, on linkers, in order; H or OH if unused. Where a SMILES comes first, the peptide text is derived from it. Bridges are numbered along the chain shown (N, C = ends). [ ]: non-standard residue; d: D form. The star is where a group is joined. pTerphenylCO(4''-OnC5H11) = CCCCCOc1ccc(-c2ccc(-c3ccc(C(=O)*)cc3)cc2)cc1; Orn(4R-OH,5R-OH) = O=C([C@H](C[C@@H](O)[C@@H](O)N[*:3])N[*:1])[*:2]; hTyr(3S-OH,4S-OH) = N[C@H](C(=O)O)[C@H](O)[C@@H](O)c1ccc(O)cc1; Pro(3S-OH,4S-Me) = C[C@H]1CN[C@H](C(=O)O)[C@H]1O; Hyp = O=C(O)[C@@H]1C[C@@H](O)CN1

Legend:
[1] = tested on: Candida albicans; experiment: Antifungal activity against Candida albicans M122 by CLSI method; type: functional
[2] = tested on: Candida parapsilosis; experiment: Antifungal activity against Candida parapsilosis H4 by CLSI method; type: functional; details: Lodderomyces parapsilosis
[3] = Inhibition of Candida parapsilosis H4 glucan synthase assessed as [3H]UDPG incorporation
Method in brief: (§1)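 Cells were grown with vigorous shaking at 30°C to early stationary phase in YPD. Membrane GS was partially purified by product entrapment, using 10-fold more cells for low-activity strains. The polymerization assay was started by adding GS, with drug serially diluted from 0.01 to 10,000 ng/ml. Reactions ran 60 min at 25°C and were stopped on ice. IC50 came from sigmoidal variable-slope fits, as arithmetic means ± SD of three repetitions on three days.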

[4] = Inhibition of Candida metapsilosis 960161 glucan synthase assessed as [3H]UDPG incorporation; method in brief: as §1
[5] = Inhibition of Candida parapsilosis H5 glucan synthase assessed as [3H]UDPG incorporation; method in brief: as §1
[6] = tested on: Candida parapsilosis; experiment: Antifungal activity against Candida parapsilosis H5 by CLSI method; type: functional; details: Lodderomyces parapsilosis
[7] = tested on: Saccharomyces cerevisiae; experiment: Antifungal activity against Saccharomyces cerevisiae BY4742-FKS1P649A mutant by CLSI method; type: functional
Method in brief: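 Broth microdilution following CLSI M27-A2, run in YPD broth (1% yeast extract, 2% Bacto peptone, 2% dextrose). MICs are geometric means of at least three repetitions on three separate days.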

[8] = Inhibition of Saccharomyces cerevisiae BY4742 glucan synthase assessed as [3H]UDPG incorporation; method in brief: as §1
[9] = tested on: Candida metapsilosis; experiment: Antifungal activity against Candida metapsilosis am-2006-0113 by CLSI method; type: functional; details: Lodderomyces metapsilosis
[10] = Inhibition of Candida metapsilosis am-2006-0113 glucan synthase assessed as [3H]UDPG incorporation; method in brief: as §1
[11] = Inhibition of Candida orthopsilosis H10 glucan synthase assessed as [3H]UDPG incorporation; method in brief: as §1
[12] = tested on: Candida albicans; experiment: Antifungal activity against Candida albicans ATCC 90028 by CLSI method; type: functional
[13] = Inhibition of Candida albicans ATCC 36082 glucan synthase assessed as [3H]UDPG incorporation; method in brief: as §1
[14] = tested on: Candida metapsilosis; experiment: Antifungal activity against Candida metapsilosis 960161 by CLSI method; type: functional; details: Lodderomyces metapsilosis
[15] = Inhibition of Candida albicans Sc5314 glucan synthase assessed as [3H]UDPG incorporation; method in brief: as §1
[16] = tested on: Nakaseomyces glabratus; experiment: Antifungal activity against Candida glabrata T51916 by CLSI method; type: functional
[17] = tested on: Candida orthopsilosis; experiment: Antifungal activity against Candida orthopsilosis H10 by CLSI method; type: functional; details: Lodderomyces orthopsilosis
[18] = Inhibition of Candida glabrata ATCC 90030 glucan synthase assessed as [3H]UDPG incorporation; design: species or system Nakaseomyces glabratus; method in brief: as §1
[19] = Inhibition of Saccharomyces cerevisiae BY4742-FKS1P649A mutant glucan synthase assessed as [3H]UDPG incorporation; method in brief: as §1
[20] = Inhibition of Candida parapsilosis ATCC 22019 glucan synthase by assessed as [3H]UDPG incorporation; method in brief: as §1
[21] = tested on: Nakaseomyces glabratus; experiment: Antifungal activity against Candida glabrata ATCC 90030 by CLSI method; type: functional
[22] = tested on: Saccharomyces cerevisiae; experiment: Antifungal activity against FKS1 deficient Saccharomyces cerevisiae BY4742 by CLSI method; type: functional
[23] = Inhibition of Candida orthopsilosis 981224 glucan synthase assessed as [3H]UDPG incorporation; method in brief: as §1
[24] = tested on: Candida albicans; experiment: Antifungal activity against Candida albicans Sc5314 by CLSI method; type: functional
[25] = tested on: Candida albicans; experiment: Antifungal activity against Candida albicans ATCC 36082 by CLSI method; type: functional
[26] = tested on: Candida orthopsilosis; experiment: Antifungal activity against Candida orthopsilosis 981224 by CLSI method; type: functional; details: Lodderomyces orthopsilosis
[27] = tested on: Saccharomyces cerevisiae; experiment: Antifungal activity against Saccharomyces cerevisiae BY4742 by CLSI method; type: functional
[28] = tested on: Candida parapsilosis; experiment: Antifungal activity against Candida parapsilosis ATCC 22019 by CLSI method; type: functional; details: Lodderomyces parapsilosis
[29] = Inhibition of Candida glabrata T51916 glucan synthase assessed as [3H]UDPG incorporation; design: species or system Nakaseomyces glabratus; method in brief: as §1
[30] = Inhibition of Candida albicans ATCC 90028 glucan synthase assessed as [3H]UDPG incorporation; method in brief: as §1
[31] = Inhibition of Candida albicans M122 glucan synthase assessed as [3H]UDPG incorporation; method in brief: as §1

CCCCCOc1ccc(-c2ccc(-c3ccc(C(=O)N[C@H]4C[C@@H](O)[C@@H](O)NC(=O)[C@@H]5[C@@H](O)[C@@H](C)CN5C(=O)[C@H]([C@@H](C)O)NC(=O)[C@H]([C@H](O)[C@@H](O)c5ccc(O)cc5)NC(=O)[C@@H]5C[C@@H](O)CN5C(=O)[C@H]([C@@H](C)O)NC4=O)cc3)cc2)cc1 [ANIDULAFUNGIN] ({pTerphenylCO(4''-OnC5H11)}-[Orn(4R-OH,5R-OH)]T[Hyp][hTyr(3S-OH,4S-OH)]T[Pro(3S-OH,4S-Me)]; lactam 1-C)
MIC [1]: 0.15 µg/mL (≈ 0.132 µM)
MIC [2]: 2.24 µg/mL (≈ 1.96 µM)
IC50 [3]: 0.11012 µg/mL (≈ 0.0966 µM)
Ki [3]: 0.3685 µg/mL (≈ 0.323 µM)
IC50 [4]: 0.1333 µg/mL (≈ 0.117 µM)
Ki [4]: 0.129 µg/mL (≈ 0.113 µM)
IC50 [5]: 0.23707 µg/mL (≈ 0.208 µM)
Ki [5]: 0.43167 µg/mL (≈ 0.379 µM)
MIC [6]: 1.59 µg/mL (≈ 1.39 µM)
MIC [7]: 0.5 µg/mL (≈ 0.438 µM)
IC50 [8]: 0.10737 µg/mL (≈ 0.0942 µM)
Ki [8]: 0.06895 µg/mL (≈ 0.0605 µM)
MIC [9]: 0.63 µg/mL (≈ 0.553 µM)
IC50 [10]: 0.1264 µg/mL (≈ 0.111 µM)
Ki [10]: 0.0414 µg/mL (≈ 0.0363 µM)
IC50 [11]: 0.16317 µg/mL (≈ 0.143 µM)
Ki [11]: 0.111 µg/mL (≈ 0.0973 µM)
MIC [12]: 0.02 µg/mL (≈ 0.0175 µM)
IC50 [13]: 0.00183 µg/mL (≈ 0.0016 µM)
Ki [13]: 0.00063 µg/mL (≈ 0.000553 µM)
MIC [14]: 0.79 µg/mL (≈ 0.693 µM)
IC50 [15]: 0.00089 µg/mL (≈ 0.000781 µM)
Ki [15]: 0.00133 µg/mL (≈ 0.00117 µM)
MIC [16]: 1.59 µg/mL (≈ 1.39 µM)
MIC [17]: 0.79 µg/mL (≈ 0.693 µM)
IC50 [18]: 0.00377 µg/mL (≈ 0.00331 µM)
IC50 [19]: 1.663 µg/mL (≈ 1.46 µM)
Ki [19]: 2.374 µg/mL (≈ 2.08 µM)
IC50 [20]: 0.44203 µg/mL (≈ 0.388 µM)
Ki [20]: 0.6395 µg/mL (≈ 0.561 µM)
MIC [21]: 0.05 µg/mL (≈ 0.0438 µM)
MIC [22]: 0.015 µg/mL (≈ 0.0132 µM)
IC50 [23]: 0.1419 µg/mL (≈ 0.124 µM)
Ki [23]: 0.0465 µg/mL (≈ 0.0408 µM)
MIC [24]: 0.08 µg/mL (≈ 0.0702 µM)
MIC [25]: 0.02 µg/mL (≈ 0.0175 µM)
MIC [26]: 1.26 µg/mL (≈ 1.11 µM)
MIC [27]: 0.03 µg/mL (≈ 0.0263 µM)
MIC [28]: 1.1 µg/mL (≈ 0.965 µM)
IC50 [29]: 0.20686 µg/mL (≈ 0.181 µM)
Ki [29]: 0.712 µg/mL (≈ 0.624 µM)
IC50 [30]: 0.00163 µg/mL (≈ 0.00143 µM)
Ki [30]: 0.00143 µg/mL (≈ 0.00125 µM)
IC50 [31]: 0.53013 µg/mL (≈ 0.465 µM)
Ki [31]: 0.646 µg/mL (≈ 0.567 µM)

CC[C@H](C)C[C@H](C)CCCCCCCCC(=O)N[C@H]1C[C@@H](O)[C@@H](NCCN)NC(=O)[C@@H]2[C@@H](O)CCN2C(=O)[C@H]([C@H](O)CCN)NC(=O)[C@H]([C@H](O)[C@@H](O)c2ccc(O)cc2)NC(=O)[C@@H]2C[C@@H](O)CN2C(=O)[C@H]([C@@H](C)O)NC1=O [CASPOFUNGIN]
MIC [1]: 4 µg/mL (≈ 3.66 µM)
MIC [2]: 2.24 µg/mL (≈ 2.05 µM)
IC50 [3]: 0.07919 µg/mL (≈ 0.0724 µM)
Ki [3]: 0.00393 µg/mL (≈ 0.00359 µM)
IC50 [4]: 0.02515 µg/mL (≈ 0.023 µM)
Ki [4]: 0.08045 µg/mL (≈ 0.0736 µM)
IC50 [5]: 0.01253 µg/mL (≈ 0.0115 µM)
Ki [5]: 0.00601 µg/mL (≈ 0.0055 µM)
MIC [6]: 2.24 µg/mL (≈ 2.05 µM)
MIC [7]: 0.5 µg/mL (≈ 0.457 µM)
IC50 [8]: 0.06554 µg/mL (≈ 0.0599 µM)
Ki [8]: 0.18394 µg/mL (≈ 0.168 µM)
MIC [9]: 0.79 µg/mL (≈ 0.723 µM)
IC50 [10]: 0.04028 µg/mL (≈ 0.0368 µM)
Ki [10]: 0.0769 µg/mL (≈ 0.0703 µM)
IC50 [11]: 0.05816 µg/mL (≈ 0.0532 µM)
Ki [11]: 0.00429 µg/mL (≈ 0.00392 µM)
MIC [12]: 0.2 µg/mL (≈ 0.183 µM)
IC50 [13]: 0.0006 µg/mL (≈ 0.000549 µM)
Ki [13]: 0.00046 µg/mL (≈ 0.000421 µM)
MIC [14]: 1 µg/mL (≈ 0.915 µM)
Ki [15]: 0.00297 µg/mL (≈ 0.00272 µM)
MIC [16]: 2 µg/mL (≈ 1.83 µM)
MIC [17]: 1 µg/mL (≈ 0.915 µM)
IC50 [18]: 0.00312 µg/mL (≈ 0.00285 µM)
IC50 [19]: 1.32867 µg/mL (≈ 1.22 µM)
Ki [19]: 1.215 µg/mL (≈ 1.11 µM)
IC50 [20]: 0.02121 µg/mL (≈ 0.0194 µM)
Ki [20]: 0.04799 µg/mL (≈ 0.0439 µM)
MIC [21]: 0.1 µg/mL (≈ 0.0915 µM)
MIC [22]: 0.02 µg/mL (≈ 0.0183 µM)
IC50 [23]: 0.07526 µg/mL (≈ 0.0688 µM)
Ki [23]: 0.0074 µg/mL (≈ 0.00677 µM)
MIC [24]: 0.4 µg/mL (≈ 0.366 µM)
MIC [25]: 0.2 µg/mL (≈ 0.183 µM)
MIC [26]: 0.79 µg/mL (≈ 0.723 µM)
MIC [27]: 0.03 µg/mL (≈ 0.0274 µM)
MIC [28]: 1.4 µg/mL (≈ 1.28 µM)
IC50 [29]: 0.1575 µg/mL (≈ 0.144 µM)
Ki [29]: 0.1945 µg/mL (≈ 0.178 µM)
IC50 [30]: 0.00052 µg/mL (≈ 0.000476 µM)
Ki [30]: 0.00095 µg/mL (≈ 0.000869 µM)
IC50 [31]: 0.07948 µg/mL (≈ 0.0727 µM)
Ki [31]: 0.292 µg/mL (≈ 0.267 µM)
